Test results taken from ChEMBL document CHEMBL1145628, “New tetrazole-based selective anandamide uptake inhibitors” (Bioorg Med Chem Lett, 2008).

Key:
[1] = target: T1, Transient receptor potential cation channel subfamily V member 1 (Homo sapiens, UniProt Q8NER1); assay: Agonist activity at human TRPV1 channel expressed in human HEK293 cells assessed as elevation in intracellular calcium flux at 10 uM relative to ionomycin; assay type: functional, cell-based
Procedure, shortened: (§1)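 HEK-293 cells overexpressing TRPV1 were used, with intracellular Ca2+ elevation as the read-out. The single-point value is the effect of 10 µM compound as percent of the Ca2+ response to 4 µM ionomycin. Data are means of 4 separate determinations.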

[2] = Inhibition of human MAGL mediated [14C]2-AG hydrolysis in COS cell; assay type: cell-based
Procedure, shortened: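 Enzyme source was cytosolic fractions of COS cells (MAGL-expressing), with hydrolysis of [14C]2-AG as the read-out; means of 4 determinations.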

Cannabinoid receptor 1 = Cannabinoid receptor 1 (Homo sapiens, UniProt P21554); assay: Binding affinity to human CB1 receptor expressed in COS cells; assay type: cell-based
Procedure, shortened: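 Tested at CB1 receptors in transfected COS cells; means of 4 separate determinations.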

[3] = target: T1, Transient receptor potential cation channel subfamily V member 1; assay: Agonist activity at human TRPV1 channel expressed in human HEK293 cells assessed as elevation in intracellular calcium flux; assay type: functional, cell-based; procedure, shortened: as §1
[4] = target: T2, Fatty-acid amide hydrolase 1 (Rattus norvegicus, UniProt P97612); assay: Inhibition of rat brain FAAH mediated [14C]anandamide hydrolysis
T2 sequence (P97612 whole entry): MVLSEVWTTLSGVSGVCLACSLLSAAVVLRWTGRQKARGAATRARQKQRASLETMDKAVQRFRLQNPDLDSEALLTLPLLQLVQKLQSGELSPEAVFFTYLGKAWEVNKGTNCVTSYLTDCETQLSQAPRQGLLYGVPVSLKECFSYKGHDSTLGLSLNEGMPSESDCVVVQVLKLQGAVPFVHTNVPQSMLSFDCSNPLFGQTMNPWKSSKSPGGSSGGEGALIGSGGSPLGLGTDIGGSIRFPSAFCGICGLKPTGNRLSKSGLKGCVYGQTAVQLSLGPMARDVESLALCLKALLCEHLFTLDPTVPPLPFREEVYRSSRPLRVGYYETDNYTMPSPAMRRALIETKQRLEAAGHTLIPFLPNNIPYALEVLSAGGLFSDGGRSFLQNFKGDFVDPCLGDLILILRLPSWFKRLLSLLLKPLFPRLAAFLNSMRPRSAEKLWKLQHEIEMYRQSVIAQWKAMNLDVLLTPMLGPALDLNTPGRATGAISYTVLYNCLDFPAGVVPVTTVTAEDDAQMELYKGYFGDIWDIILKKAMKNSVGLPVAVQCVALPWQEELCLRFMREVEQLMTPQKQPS
Procedure, shortened: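 Hydrolysis of [14C]anandamide was measured with rat brain membranes as the enzyme source; means of n = 4.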

Cannabinoid receptor 2 = Cannabinoid receptor 2 (Homo sapiens, UniProt P34972); assay: Binding affinity to human CB2 receptor expressed in COS cells; assay type: cell-based
Procedure, shortened: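 Human CB2 receptor expressed by transfection in COS cells. Each value is the mean of 4 separate determinations.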

RBL-2H3 = assay: Inhibition of [14C]anandamide uptake in rat RBL-2H3; assay type: functional, cell-based
Procedure, shortened: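 Uptake of [14C]anandamide was measured in intact RBL-2H3 cells; means of n = 4.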

[5] = target: Transient receptor potential cation channel subfamily A member 1 (Rattus norvegicus, UniProt Q6RI86); assay: Agonist activity at rat TRPA1 channel expressed in human HEK293 cells assessed as elevation in intracellular calcium flux; assay type: functional, cell-based
Procedure, shortened: (§2)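 Stably rat TRPA1-transfected HEK-293 cells, grown 3 days, were loaded with 4 µM Fluo4-AM plus 0.02% Pluronic for 1 h at room temperature. They were washed and resuspended in Tyrode's buffer pH 7.4, and [Ca2+]i was read under stirring (ex 488/em 516 nm) before and after compound addition. EC50 is the half-maximal [Ca2+]i rise. Efficacy (100 µM compound) is expressed relative to 100 µM mustard oil; n = 4 means.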

[6] = target: T3, Diacylglycerol lipase-alpha (Homo sapiens, UniProt Q9Y4D2); assay: Inhibition of human DAGLalpha mediated sn-1-[14C]oleoyl-2-arachidonoyl-glycerol hydrolysis to 2-AG in COS cell
T3 sequence (Q9Y4D2 whole entry): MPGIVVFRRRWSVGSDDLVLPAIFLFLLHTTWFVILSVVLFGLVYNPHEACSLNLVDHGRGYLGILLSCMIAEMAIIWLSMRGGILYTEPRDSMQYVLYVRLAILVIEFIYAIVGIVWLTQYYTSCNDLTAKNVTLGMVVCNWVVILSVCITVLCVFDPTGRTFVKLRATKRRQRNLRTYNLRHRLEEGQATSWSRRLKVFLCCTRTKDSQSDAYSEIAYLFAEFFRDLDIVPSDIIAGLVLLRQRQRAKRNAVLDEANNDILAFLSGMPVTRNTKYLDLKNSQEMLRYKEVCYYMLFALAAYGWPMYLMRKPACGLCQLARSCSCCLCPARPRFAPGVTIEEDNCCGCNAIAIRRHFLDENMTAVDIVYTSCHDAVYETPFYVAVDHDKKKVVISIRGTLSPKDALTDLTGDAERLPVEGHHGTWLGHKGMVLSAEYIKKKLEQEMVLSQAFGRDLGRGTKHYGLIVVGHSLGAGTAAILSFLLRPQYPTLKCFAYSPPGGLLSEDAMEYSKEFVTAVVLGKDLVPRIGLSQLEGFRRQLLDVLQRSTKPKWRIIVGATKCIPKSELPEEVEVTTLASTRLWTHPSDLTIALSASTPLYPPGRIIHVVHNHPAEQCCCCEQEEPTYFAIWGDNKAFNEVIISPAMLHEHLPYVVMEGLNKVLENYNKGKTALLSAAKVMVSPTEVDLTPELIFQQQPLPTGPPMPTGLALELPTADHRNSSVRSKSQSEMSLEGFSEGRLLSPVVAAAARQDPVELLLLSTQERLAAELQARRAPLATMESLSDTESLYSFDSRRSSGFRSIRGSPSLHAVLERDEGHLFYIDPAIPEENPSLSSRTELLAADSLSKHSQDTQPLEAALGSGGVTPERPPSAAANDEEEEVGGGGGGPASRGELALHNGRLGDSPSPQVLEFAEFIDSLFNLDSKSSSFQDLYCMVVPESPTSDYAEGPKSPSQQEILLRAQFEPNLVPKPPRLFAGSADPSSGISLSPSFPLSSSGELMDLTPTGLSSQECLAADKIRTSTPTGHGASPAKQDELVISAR
Procedure, shortened: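 Substrate: sn-1-[14C]oleoyl-2-arachidonoyl-glycerol. Conversion into 2-AG and [14C]oleic acid was followed using membranes of COS cells overexpressing human recombinant DAGLα; n = 4 means.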

[7] = target: Transient receptor potential cation channel subfamily A member 1 (Rattus norvegicus) (UniProt Q6RI86); assay: Agonist activity at rat TRPA1 channel expressed in human HEK293 cells assessed as elevation in intracellular calcium flux at 100 uM relative to mustard oil; assay type: functional, cell-based; procedure, shortened: as §2
Sequence of Transient receptor potential cation channel subfamily A member 1 (Rattus norvegicus) (Q6RI86 whole entry): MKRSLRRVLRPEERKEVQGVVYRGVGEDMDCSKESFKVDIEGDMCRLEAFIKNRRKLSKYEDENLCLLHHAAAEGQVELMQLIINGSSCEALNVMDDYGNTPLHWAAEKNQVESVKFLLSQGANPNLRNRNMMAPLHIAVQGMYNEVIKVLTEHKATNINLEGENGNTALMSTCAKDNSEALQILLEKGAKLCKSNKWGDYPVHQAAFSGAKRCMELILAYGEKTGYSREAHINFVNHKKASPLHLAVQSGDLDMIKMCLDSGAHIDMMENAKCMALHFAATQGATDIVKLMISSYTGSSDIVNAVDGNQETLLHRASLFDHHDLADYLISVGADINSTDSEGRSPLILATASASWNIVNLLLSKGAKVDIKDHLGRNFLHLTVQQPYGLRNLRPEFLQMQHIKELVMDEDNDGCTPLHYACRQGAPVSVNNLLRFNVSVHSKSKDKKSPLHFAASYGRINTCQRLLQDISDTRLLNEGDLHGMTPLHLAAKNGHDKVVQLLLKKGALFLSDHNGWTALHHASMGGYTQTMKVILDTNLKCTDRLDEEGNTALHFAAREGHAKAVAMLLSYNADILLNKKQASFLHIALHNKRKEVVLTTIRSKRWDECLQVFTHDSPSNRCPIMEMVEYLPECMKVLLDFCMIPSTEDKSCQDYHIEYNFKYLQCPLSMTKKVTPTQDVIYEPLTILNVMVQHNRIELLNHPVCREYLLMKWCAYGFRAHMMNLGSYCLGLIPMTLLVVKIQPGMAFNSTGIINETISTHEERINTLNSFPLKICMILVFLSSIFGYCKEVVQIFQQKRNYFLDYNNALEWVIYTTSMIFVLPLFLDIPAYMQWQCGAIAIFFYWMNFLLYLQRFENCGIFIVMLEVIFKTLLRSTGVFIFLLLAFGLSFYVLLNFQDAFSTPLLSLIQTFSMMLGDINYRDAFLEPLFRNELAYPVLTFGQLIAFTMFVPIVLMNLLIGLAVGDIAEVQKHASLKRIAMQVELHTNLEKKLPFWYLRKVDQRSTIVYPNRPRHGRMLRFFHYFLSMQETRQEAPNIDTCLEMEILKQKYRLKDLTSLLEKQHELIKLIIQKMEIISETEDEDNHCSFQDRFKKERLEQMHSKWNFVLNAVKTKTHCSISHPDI

Sequence of Cannabinoid receptor 1 (P21554 whole entry): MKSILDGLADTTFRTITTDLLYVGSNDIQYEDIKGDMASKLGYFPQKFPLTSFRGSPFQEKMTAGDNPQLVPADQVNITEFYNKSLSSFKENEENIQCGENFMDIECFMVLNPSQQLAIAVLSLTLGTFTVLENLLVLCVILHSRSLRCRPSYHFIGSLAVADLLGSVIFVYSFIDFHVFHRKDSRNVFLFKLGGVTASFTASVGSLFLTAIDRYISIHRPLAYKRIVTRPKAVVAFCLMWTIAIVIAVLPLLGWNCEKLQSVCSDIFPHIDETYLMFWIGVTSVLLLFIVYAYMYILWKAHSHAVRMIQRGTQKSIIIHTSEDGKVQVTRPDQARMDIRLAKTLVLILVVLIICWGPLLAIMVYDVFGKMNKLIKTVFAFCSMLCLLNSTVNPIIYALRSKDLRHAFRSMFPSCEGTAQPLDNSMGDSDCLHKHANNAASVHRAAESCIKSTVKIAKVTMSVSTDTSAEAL
T1 sequence (Q8NER1 whole entry): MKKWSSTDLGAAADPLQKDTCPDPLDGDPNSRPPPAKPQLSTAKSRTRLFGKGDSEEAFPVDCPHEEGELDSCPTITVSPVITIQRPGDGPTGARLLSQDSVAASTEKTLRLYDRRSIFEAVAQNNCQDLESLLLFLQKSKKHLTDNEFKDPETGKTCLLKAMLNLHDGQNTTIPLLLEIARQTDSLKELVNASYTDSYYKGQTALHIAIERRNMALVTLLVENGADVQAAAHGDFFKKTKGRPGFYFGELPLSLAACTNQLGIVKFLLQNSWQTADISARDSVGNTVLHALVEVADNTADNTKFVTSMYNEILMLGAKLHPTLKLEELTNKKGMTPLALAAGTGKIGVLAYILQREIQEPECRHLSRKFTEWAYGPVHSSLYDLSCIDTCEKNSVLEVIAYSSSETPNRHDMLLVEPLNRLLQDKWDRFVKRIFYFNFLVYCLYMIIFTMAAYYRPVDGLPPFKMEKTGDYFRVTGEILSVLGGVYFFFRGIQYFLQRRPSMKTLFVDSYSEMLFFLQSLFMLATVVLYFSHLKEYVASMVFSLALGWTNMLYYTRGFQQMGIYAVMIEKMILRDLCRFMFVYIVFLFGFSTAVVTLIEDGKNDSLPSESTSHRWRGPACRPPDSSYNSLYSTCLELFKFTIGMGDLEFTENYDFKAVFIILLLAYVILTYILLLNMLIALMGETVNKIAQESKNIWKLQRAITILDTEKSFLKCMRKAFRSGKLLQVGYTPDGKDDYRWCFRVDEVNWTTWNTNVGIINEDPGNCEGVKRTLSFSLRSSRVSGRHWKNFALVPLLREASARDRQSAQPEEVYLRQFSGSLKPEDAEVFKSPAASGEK
Sequence of Transient receptor potential cation channel subfamily A member 1 (Q6RI86 whole entry): as the sequence (Q6RI86 whole entry) above
Sequence of Cannabinoid receptor 2 (P34972 whole entry): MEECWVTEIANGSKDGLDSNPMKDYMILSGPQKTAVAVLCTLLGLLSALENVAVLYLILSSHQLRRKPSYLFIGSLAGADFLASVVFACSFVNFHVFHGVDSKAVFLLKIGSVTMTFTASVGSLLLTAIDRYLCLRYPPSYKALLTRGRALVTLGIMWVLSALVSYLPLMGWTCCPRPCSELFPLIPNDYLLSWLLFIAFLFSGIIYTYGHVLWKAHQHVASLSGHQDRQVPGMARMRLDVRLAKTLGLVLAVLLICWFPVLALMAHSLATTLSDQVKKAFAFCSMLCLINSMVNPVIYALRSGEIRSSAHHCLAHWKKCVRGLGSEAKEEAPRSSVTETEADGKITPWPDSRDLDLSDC

| Compound | Efficacy [1] [%] | IC50 [2] [µM] | Ki (Cannabinoid receptor 1) [µM] | EC50 [3] [µM] | IC50 [4] [µM] | Ki (Cannabinoid receptor 2) [µM] | IC50 (RBL-2H3) [µM] | EC50 [5] [µM] | IC50 [6] [µM] | Efficacy [7] [%] |
| --- | --- | --- | --- | --- | --- | --- | --- | --- | --- | --- |
| CC(=O)Cn1nnnc1Cc1ccc(-c2ccccc2)cc1 | 0 | > 10 | > 10 | > 100 | > 50 | > 10 | 5 | > 100 | > 10 | 11.4 |
| COC(=O)Cn1nnnc1Cc1ccc(-c2ccccc2)cc1 | 0 | > 10 | > 10 | > 100 | > 50 | > 10 | 4.9 | > 100 | > 10 | 0 |
| COC(=O)Cn1nnnc1CNC(=O)c1ccc(-c2ccccc2)cc1 | 8.6 | > 10 | > 10 | 29.6 | > 50 | > 10 | > 25 | > 100 | > 10 | 0 |
| CN(C)C(=O)Cn1nnc(CNC(=O)c2ccc(-c3ccccc3)cc2)n1 | 1.2 | > 10 | > 10 | > 100 | > 50 | > 10 | 2.3 | > 100 | > 10 | 0 |
| CC(C)Cn1nnnc1CNC(=O)c1ccc(-c2ccccc2)cc1 | 9.1 | > 10 | > 10 | 15 | > 50 | > 10 | > 25 | > 100 | > 10 | 26.1 |
| CC(=O)Cn1nnnc1CNC(=O)c1ccc(-c2ccccc2)cc1 | 7.7 | > 10 | > 10 | > 100 | > 50 | > 10 | 12.5 | > 100 | > 10 | 0 |
| CC(=O)Cn1nnc(CNC(=O)c2ccc(-c3ccccc3)cc2)n1 | 0 | > 10 | > 10 | > 100 | > 50 | > 10 | > 25 | > 100 | > 10 | 14 |
| CN(C)C(=O)Cn1nnnc1Cc1ccc(-c2ccccc2)cc1 | 4 | > 10 | > 10 | > 100 | > 50 | > 10 | 5.1 | > 100 | > 10 | 0 |
| COC(=O)Cn1nnc(Cc2ccc(-c3ccccc3)cc2)n1 | 0 | > 10 | > 10 | > 100 | > 50 | 8.1 | > 25 | > 100 | > 10 | 36 |
| N#CCn1nnc(Cc2ccc(-c3ccccc3)cc2)n1 | 0 | > 10 | > 10 | > 100 | > 50 | 6.2 | 5.1 | 16.2 | > 10 | 102 |
| N#CCn1nnnc1CNC(=O)c1ccc(-c2ccccc2)cc1 | 6.3 | > 10 | > 10 | > 100 | > 50 | > 10 | > 25 | > 100 | > 10 | 0 |
| CC(=O)Cn1nnc(Cc2ccc(-c3ccccc3)cc2)n1 | 0 | > 10 | > 10 | > 100 | > 50 | 5.2 | > 25 | > 100 | > 10 | 61.4 |
| N#CCn1nnnc1Cc1ccc(-c2ccccc2)cc1 | 5.4 | > 10 | > 10 | > 100 | > 50 | > 10 | 24.8 | 26.3 | > 10 | 83.2 |
| CC(C)Cn1nnc(CNC(=O)c2ccc(-c3ccccc3)cc2)n1 | 10.2 | > 10 | > 10 | 53.5 | > 50 | > 10 | > 25 | > 100 | > 10 | 0 |
| COC(=O)Cn1nnc(CNC(=O)c2ccc(-c3ccccc3)cc2)n1 | 2.2 | > 10 | > 10 | > 100 | > 50 | > 10 | > 25 | > 100 | > 10 | 0 |
| CC(C)Cn1nnnc1Cc1ccc(-c2ccccc2)cc1 | 4.7 | > 10 | > 10 | > 100 | > 50 | 7.7 | > 25 | > 100 | > 10 | 50.8 |
| N#CCn1nnc(CNC(=O)c2ccc(-c3ccccc3)cc2)n1 | 2.6 | > 10 | > 10 | > 100 | > 50 | > 10 | > 25 | > 100 | > 10 | 0 |
| CC(C)Cn1nnc(Cc2ccc(-c3ccccc3)cc2)n1 | 20.7 | > 10 | 1.6 | 10 | > 50 | 4.7 | > 25 | 26.3 | > 10 | 136 |
| CN(C)C(=O)Cn1nnc(Cc2ccc(-c3ccccc3)cc2)n1 | 5.3 | > 10 | > 10 | > 100 | > 50 | > 10 | > 25 | > 100 | > 10 | 0 |
